Assay results as given in ChEMBL document CHEMBL1148798, “High-efficacy 5-HT1A agonists for antidepressant treatment: a renewed opportunity” (J Med Chem, 2007).

Legend:
Rattus norvegicus [1] = experiment: Induction of flat body posture in orally dosed rat as after 60 mins; assay type: functional; conditions: po, 1 h
Outline: (§1)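 Compounds given po in H2O (10 mL/kg) to rats, five per dose, doses as free base. Forepaw treading sampled in 10 s per rat repeated 10 times over 10 min at 55-65 min. Present if uninterrupted for ≥3 s, responder if score ≥1. Flat body posture scored if present the whole period. […] Ratio is FBP ED50/FPT ED50.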

[2] = target: T1, 5-hydroxytryptamine receptor 1A (Homo sapiens, UniProt P08908); experiment: Agonist activity at human 5HT1A receptor expressed in C6 cells assessed as stimulation of [35S]GTPgammaS binding; assay type: functional, cell-based
T1 sequence (P08908 whole entry): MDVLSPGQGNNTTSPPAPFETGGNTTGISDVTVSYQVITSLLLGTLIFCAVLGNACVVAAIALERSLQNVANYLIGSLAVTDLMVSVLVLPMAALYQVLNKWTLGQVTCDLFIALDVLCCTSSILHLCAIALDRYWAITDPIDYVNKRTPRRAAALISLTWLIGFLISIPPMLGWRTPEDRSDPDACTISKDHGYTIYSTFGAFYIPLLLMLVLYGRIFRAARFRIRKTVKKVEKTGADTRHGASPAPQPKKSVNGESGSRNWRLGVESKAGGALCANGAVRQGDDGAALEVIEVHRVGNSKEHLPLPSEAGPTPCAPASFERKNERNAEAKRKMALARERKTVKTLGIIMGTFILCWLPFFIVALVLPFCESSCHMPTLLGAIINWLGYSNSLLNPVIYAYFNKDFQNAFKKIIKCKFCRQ

[3] = target: T2, 5-hydroxytryptamine receptor 1A (Homo sapiens) (UniProt P08908); experiment: Agonist activity at human 5HT1A receptor expressed in C6 cells assessed as stimulation of [35S]GTP-gamma-S binding relative to 5-hydroxytryptamine; assay type: functional, cell-based
T2 sequence (whole entry): T1 sequence (P08908 whole entry)
Outline: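 Membranes from C6-glial cells expressing h5-HT1A, diluted 20-fold in 20 mM HEPES with 30 µM GDP, 100 mM NaCl, 3 mM MgCl2, 0.2 mM ascorbic acid (16-38 µg protein). Compound preincubated 30 min at 25 °C, then 500 pM [35S]GTPγS added. Six concentrations tested. Nonspecific binding with 10 µM GTPγS.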

Rattus norvegicus [4] = experiment: Antidepressant like activity in orally dosed rat after 60 mins by forced swimming test; assay type: functional; conditions: po, 1 h
Outline: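 Porsolt-type test in rats: 15 min swim in a cylinder with 17 cm water at 25 °C, then 5 min retest 24 h later. Immobility scored blind. Vehicle po after session 1. Compound or vehicle po (10 mL/kg) 1 h before retest, n = 5-12 per dose, doses 0.01-40 mg/kg. Responders had immobility <138 s. […] MSD by Kruskal-Wallis then Dunn's test.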

[5] = target: T3, 5-hydroxytryptamine receptor 1A (Rattus norvegicus, UniProt P19327); experiment: Binding affinity to 5HT1A receptor in rat cortex membrane; assay type: cell membranes
T3 sequence (P19327 whole entry): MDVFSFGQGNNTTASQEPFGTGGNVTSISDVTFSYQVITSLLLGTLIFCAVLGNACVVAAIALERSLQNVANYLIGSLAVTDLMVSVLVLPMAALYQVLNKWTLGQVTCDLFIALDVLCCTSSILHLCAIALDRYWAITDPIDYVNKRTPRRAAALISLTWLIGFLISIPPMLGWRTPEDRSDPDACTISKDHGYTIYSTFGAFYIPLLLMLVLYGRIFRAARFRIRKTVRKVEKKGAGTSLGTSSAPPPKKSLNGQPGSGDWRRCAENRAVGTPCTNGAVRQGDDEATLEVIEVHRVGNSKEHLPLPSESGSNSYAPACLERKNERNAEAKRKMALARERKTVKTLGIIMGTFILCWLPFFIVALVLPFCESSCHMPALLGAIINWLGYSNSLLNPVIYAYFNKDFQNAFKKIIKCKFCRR

Rattus norvegicus [6] = experiment: Induction of forepaw treading in orally dosed rat after 60 mins; assay type: functional; conditions: po, 1 h; outline: as §1
[7] = Bioavailability in orally dosed rat; assay type: ADME, organism-based; conditions: in vivo, po
[8] = Dissociation constant, pKa of the compound; assay type: physicochemical
Rattus norvegicus [9] = organism: Rattus norvegicus; experiment: Ratio of ED50 for flat body posture induction in rat to ED50 for forepaw treading induction in rat
[10] = Lipophilicity, log D of the compound; assay type: physicochemical; conditions: octanol/water
[11] = Bioavailability in rat; assay type: ADME, organism-based; conditions: in vivo
[12] = Bioavailability in dog; assay type: ADME, organism-based, Canis lupus familiaris; conditions: in vivo

Row | SMILES | ED50 (Rattus norvegicus [1]) | EC50 [2] | Emax [3] | ED50 (Rattus norvegicus [4]) | Ki [5] | ED50 (Rattus norvegicus [6]) | further results
1 | CC(=O)Nc1cccc(N2CCN(CCCCNS(=O)(=O)CC3CCCCC3)CC2)c1 [NALUZOTAN] | > 40 mg/kg | 93.3 nM | 6.6% | > 40 mg/kg | 30.2 nM | > 40 mg/kg | 
2 | Cc1cnc(CNCC2(F)CCN(C(=O)c3ccc(F)c(Cl)c3)CC2)nc1 | 8.3 mg/kg | 389 nM | 70.3% | 0.05 mg/kg | 2.24 nM | 1.5 mg/kg | bioavailability [7]: > 80%; pKa [8]: 6.7; Ratio (Rattus norvegicus [9]): 5.5; logD [10]: 1.5
3 | O=c1[nH]c2ccccc2n1CCN1CCN(c2cccc(C(F)(F)F)c2)CC1 [FLIBANSERIN] | 20 mg/kg | 631 nM | 72% | > 320 mg/kg | 11.7 nM | > 40 mg/kg | 
4 | COc1ccnc(CNCC2(F)CCN(C(=O)c3ccc(F)c(Cl)c3)CC2)n1 |  | 447 nM | 75.5% |  | 6.46 nM |  | 
5 | Cc1cnc(CNCC2(F)CCN(C(=O)c3ccc(F)c(Cl)c3)CC2)cn1 |  |  |  |  | 66.1 nM |  | 
6 | O=C(c1ccc(F)c(Cl)c1)N1CCC(F)(CNCc2ccc(Cl)cn2)CC1 | 4.9 mg/kg | 69.2 nM | 80.4% |  | 0.692 nM | 3.8 mg/kg | Ratio (Rattus norvegicus [9]): 1.3
7 | CNc1ccnc(CNCC2(F)CCN(C(=O)c3ccc(F)c(Cl)c3)CC2)n1 |  | 309 nM | 58.8% |  | 4.79 nM |  | 
8 | O=C(c1ccc(F)c(Cl)c1)N1CCC(F)(CNCc2nccc(-c3ccco3)n2)CC1 |  | 10 nM | 79% | > 2.5 mg/kg | 0.427 nM |  | 
9 | O=C(c1ccc(F)c(Cl)c1)N1CCC(F)(CNCc2ccc(C(F)F)cn2)CC1 | 4.2 mg/kg | 240 nM | 96.4% |  | 3.8 nM | 2.5 mg/kg | Ratio (Rattus norvegicus [9]): 1.7
10 | Cc1ccc(CNCC2(F)CCN(C(=O)c3ccc(F)c(Cl)c3)CC2)nc1 [BEFIRADOL] | 1.4 mg/kg |  |  | 0.06 mg/kg |  | 0.38 mg/kg | bioavailability [11]: > 70%; pKa [8]: 6.4; bioavailability [12]: > 70%; logD [10]: 2.6
11 | O=C(c1ccc(F)c(Cl)c1)N1CCC(F)(CNCc2ncc(Cl)cn2)CC1 |  | 155 nM | 76% | 0.03 mg/kg | 3.39 nM |  | 
12 | Cc1ccc(CNCC2(F)CCN(C(=O)c3ccc(F)c(Cl)c3)CC2)nn1 |  | 7940 nM | 89.7% |  | 5.62 nM |  | 
13 | O=C(c1ccc(F)c(Cl)c1)N1CCC(F)(CNCc2ccc(CF)cn2)CC1 | 16 mg/kg | 229 nM | 61% | 0.17 mg/kg | 1.2 nM | 6.1 mg/kg | Ratio (Rattus norvegicus [9]): 2.6
14 | CNc1nc(CNCC2(F)CCN(C(=O)c3ccc(F)c(Cl)c3)CC2)ncc1C |  | 85.1 nM | 64.1% |  | 1.74 nM |  | 
15 | CCCN(CCC)C1CCc2cccc(O)c2C1 (stereo unspecified) [8-OH-DPAT] | > 40 mg/kg |  | 35.9% | 0.75 mg/kg |  | 40 mg/kg | 
16 | CN(C)c1ccnc(CNCC2(F)CCN(C(=O)c3ccc(F)c(Cl)c3)CC2)n1 |  | 89.1 nM | 63.4% |  | 2.29 nM |  | 
17 | O=C(c1ccc(F)c(Cl)c1)N1CCC(F)(CNCc2ncccn2)CC1 |  |  |  |  | 95.5 nM |  | 
18 | O=C(c1ccc(F)c(Cl)c1)N1CCC(F)(CNCc2ncc(C(F)F)cn2)CC1 |  | 3630 nM | 82.5% |  | 25.1 nM |  | 
19 | O=C(O)c1ccc(CNCC2(F)CCN(C(=O)c3ccc(F)c(Cl)c3)CC2)nc1 |  |  |  |  | > 10000 nM |  | 
20 | COC(=O)c1cnc(CNCC2(F)CCN(C(=O)c3ccc(F)c(Cl)c3)CC2)nc1 |  |  |  |  | 219 nM |  | 
21 | O=C(c1ccc(F)c(Cl)c1)N1CCC(F)(CNCc2ncc(CO)cn2)CC1 |  |  |  |  | 117 nM |  | 
22 | O=C(c1ccc(F)c(Cl)c1)N1CCC(F)(CNCc2ccc(CO)cn2)CC1 |  | 2040 nM | 80% |  | 7.41 nM |  | 
23 | CNc1nc(CNCC2(F)CCN(C(=O)c3ccc(F)c(Cl)c3)CC2)ncc1Cl |  | 42.7 nM | 71.8% | 0.32 mg/kg | 0.741 nM |  | 
24 | CCc1cnc(CNCC2(F)CCN(C(=O)c3ccc(F)c(Cl)c3)CC2)nc1 |  |  |  |  | 56.2 nM |  | 
